Cl transport mod: KCC2 (human) Cl- transport modulation | Q9H2X9 | KCC2 cells, thallium flux FluoZin-2 fluorescence | B-score of Tl+ flux slope (higher = more flux/activation; lower = inhibition) at 10 µM | 2.2% of 190,000 active | AID 1456;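 active means thallium flux slope and its plate-corrected score both differing from the plate sample mean at a set confidence after two filtering rounds, in either direction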;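 further: slope of fluorescence scaled to starting intensity during 10 to 20 s after thallium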
AI-2 QS modul: modulators of Vibrio harveyi AI-2 quorum sensing system; Vibrio harveyi JMH597 AI-2 luminescence/OD600 ratio, 9 h; active compounds read low; strain lacks LuxN and CqsS sensors; 0 = neutral-control median; activity change, % at 7.5 µM; 0.4% of 300,000 active; AID 2094; in the data active means activity change below about -75%, passing the limit was not always enough;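 further: luminescence divided by OD600 gain over 9 h not by final OD600 alone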
KCNQ1 inh: blocks the human KCNQ1 potassium channel; CHO-K1 KCNQ1, FluxOR thallium flux fluorescence; active compounds read high; B-score at 10 µM; 1.3% of 310,000 active; AID 2642;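 active means compounds whose thallium flux B-score, printed positive for inhibition, exceeds three library SD while starting fluorescence stays within three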;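 further: channel opened by potassium depolarization with thallium stimulus after 20 min compound exposure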
KCNQ1 pot: human KCNQ1 channel potentiation or activation; 0.35% of 310,000 active; CHO-K1 KCNQ1, thallium flux FluxOR fluorescence; active compounds read high; B-score at 10 µM; AID 2648; P51787;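 active means fluorescence ratio B-score, a plate-corrected score, at least three library SD, with initial intensity B-score within 5 SD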
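Material: CHO-K1 cells stably expressing KCNQ1. Medium: assay buffer for compound exposure, DMSO matched across wells. Reagent: K+/Tl+ depolarizing stimulus. Compound dosing: single-concentration screen. Times: 37 °C overnight plating, 90-min dark dye load, 20-min compound pretreatment. Technique: FluxOR Tl+ flux fluorescence.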
hERG rescue: hERG (human) protection from proarrhythmic block; Q12809; CHO-hERG, FluxOR thallium flux, dofetilide IC70 present; activation (rescue from dofetilide block), less the hit threshold, % at 10 µM; 0.51% of 310,000 active; AID 1511;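 active means activation above the mean of controls blocked by dofetilide plus 5 SD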;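 further: thallium influx through hERG after potassium depolarization seen as dye fluorescence rise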
SUMO Mot1 rescue: blocks SUMOylation pathway, rescuing yeast Mot1-301 growth | S. cerevisiae Mot1-301 growth rescue, ATP luminescence, 38.5C; percent above DMSO median, 100 means doubled | AID 2716 | growth rescue, % at 18.8 µM | 1% of 320,000 active;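 active means every valid replicate shows activation above 250% relative to neutral control wells; inactive means the rest, any valid replicate at or below 250%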
Of the large screens only hits and unclear results are named; the others gave an inactive call. Rows were chosen to be rich in hits. Some 4.2% of all compounds tested hit in one or more screens of this group.

CC1CN(C(=S)Nc2cccc(Cl)c2)CC(C)O1 (stereo not drawn)	none (no result: Cl transport mod)
O=[N+]([O-])c1cccc(N/N=C/c2cc([N+](=O)[O-])ccc2O)c1	SUMO Mot1 rescue 301
Cc1nc(NCCc2ccc(O)cc2)c2nnn(Cc3ccccc3)c2n1	hERG rescue 9.1 (no result: Cl transport mod, AI-2 QS modul)
COc1ccc(F)c(CN2CCC(n3nccc3NC(=O)CCCc3ccccc3)CC2)c1	AI-2 QS modul -95.2 (no result: Cl transport mod)
CCOC(=O)c1c(NC(=O)c2nn(CC)cc2Br)sc2c1CCCCC2	SUMO Mot1 rescue 857.9
CS(=O)(=O)N(CC(=O)NCc1ccncc1)C1CCCCC1	none
COc1cccc(C2CC(c3cccs3)=NN2C(=O)CSc2nc3ccccc3s2)c1OC (stereo not drawn)	none
Cc1ccc(OCCNc2ccc(C(F)(F)F)cc2[N+](=O)[O-])cc1	none
Cc1ccc(C(=O)Oc2cc(-c3ccccc3)no2)cc1	none
CC(C)OC(=O)c1c2nc3ccccc3nc2n2c1[nH]c(=O)c1ccccc12	Cl transport mod 125, KCNQ1 pot 81, hERG rescue 43
COc1ccc(NC(=O)C2CCCN2C(=O)Nc2ccccc2)cc1OC (stereo not drawn)	none
COc1ccccc1C(=O)NC(CCSC)C(=O)NNC(=O)c1ccncc1 (stereo not drawn)	none (no result: Cl transport mod)
S=c1[nH]c2cc(Cl)ccc2s1	Cl transport mod 23.6, AI-2 QS modul -78.3, KCNQ1 pot 74, hERG rescue 55.2
CCN1C(=O)[C@H]2[C@@H](c3ccc(-c4ccccc4)cc3)N3CCC[C@@]3(C(=O)OC)[C@H]2C1=O	none (no result: Cl transport mod)
O=S(=O)(c1cnc[nH]1)N1CCN(C(c2ccc(F)cc2)c2ccc(F)cc2)CC1	none (no result: Cl transport mod)
CC1(C(=O)OCC(=O)Nc2nnc(-c3ccccc3)o2)CC1(Cl)Cl (stereo not drawn)	none (no result: Cl transport mod)
Cc1ccccc1CN(C)CC(=O)NC(C)CCc1ccccc1 (stereo not drawn)	none
CC(=O)Nc1ccc(CN2CCc3c([nH]c4ccccc34)C2C(C)(C)C)cc1 (stereo not drawn)	none (no result: Cl transport mod)
Cc1c(NC(=O)C(C)OC(=O)/C=C/c2ccc(OC(F)F)cc2)c(=O)n(-c2ccccc2)n1C (stereo not drawn)	none (no result: Cl transport mod)
O=C(O)CCc1nnc(SCC(=O)Nc2cccc(C(F)(F)F)c2)[nH]c1=O	none
CCN(C(=O)c1cc2c(=O)[nH]c3ccc(C)cc3c2s1)c1ccccc1F	KCNQ1 pot 26, hERG rescue 9.2
COc1ccc(CN2CCN(c3ncccn3)CC2)c(OC)c1	none
Cc1nc2ccccc2c2c1C(=O)N(C)C2=O	hERG rescue 5.7
CCOC(=O)c1cc2cc([N+](=O)[O-])ccc2oc1=O	none
O=C(Nc1nc(-c2cccs2)cs1)c1cccc(S(=O)(=O)N2CCCCCC2)c1	none (no result: Cl transport mod)
COC(C(=O)N/N=C(\C)c1ccc(O)cc1)c1ccccc1 (stereo not drawn)	hERG rescue 5.1 (no result: Cl transport mod, AI-2 QS modul)
Cc1ccc(NC(=O)C(C)OC(=O)COc2cccc(C(F)(F)F)c2)cc1 (stereo not drawn)	none (no result: Cl transport mod, AI-2 QS modul, KCNQ1 inh, KCNQ1 pot, hERG rescue)
CN1\C(=C/C=C/C=C/C=[N+](C)C)C(C)(C)c2ccccc21	KCNQ1 inh 16 (no result: Cl transport mod, SUMO Mot1 rescue)
Cc1cc(C)c(O)c(NC(=S)NC(=O)Cc2ccccc2)c1	hERG rescue 4.8 (no result: Cl transport mod)
COc1ccc(C(=O)COC(=O)c2ccccc2NS(=O)(=O)c2ccc(O)c([N+](=O)[O-])c2)cc1	KCNQ1 inh 9
Cc1cccc(OCCC(=O)Nc2ccc(C)c(S(=O)(=O)N3CCCCC3)c2)c1	none
C/C(=N\NC(=S)Nc1ccc(F)cc1)c1ccc2c(c1)OCCO2	Cl transport mod 48
O=c1cc(-c2ccc(Cl)cc2)[nH]c2ccccc12	none
O=C(NC(=S)Nc1ccccc1N1CCCCC1)c1ccc(F)cc1Cl	KCNQ1 pot 10 (no result: Cl transport mod)
COc1ccc(NC(=O)Nc2ccc3c(c2)OCO3)c(C)c1	none (no result: Cl transport mod)
O=C(Nc1cccc(S(=O)(=O)NCc2ccco2)c1)c1cc(-c2ccc(F)cc2)nc2ccccc12	KCNQ1 inh 7
COc1ccccc1-c1nc2ccccc2c(=O)n1O	none (no result: Cl transport mod)
Cc1ccc(C(=O)NCCCNC(=O)COc2ccc(C)c(C)c2)cn1	SUMO Mot1 rescue 289 (no result: Cl transport mod)
Cc1ccc2c(c1)N(C(=O)CCC(=O)NCCCN1CCN(C)CC1)CC(C)O2 (stereo not drawn)	none (no result: Cl transport mod)
O=C(Nc1n[nH]c(C(F)(F)F)n1)C1CC1	hERG rescue 4.7
CCc1ccc(C(C)NC(=O)C2(C)CC2(Br)Br)cc1 (stereo not drawn)	hERG rescue 4.9
CC(C)(C)C(=O)NC(=S)NNC(=O)c1sc2ccccc2c1Cl	Cl transport mod 48, KCNQ1 pot 49, hERG rescue 34
Cc1ccc(NC(=O)C2CCN(S(=O)(=O)c3ccc4c(c3)NC(=O)C(C)S4)CC2)c(Cl)c1 (stereo not drawn)	none (no result: Cl transport mod)
Cc1ccc(NC(=O)CSc2nn(-c3ccc(Cl)cc3)c(=S)s2)cc1S(=O)(=O)N(C)C	KCNQ1 inh 6
COc1ccc(N=C(c2ccccc2)c2c(C)[nH]n(-c3ccccc3)c2=O)c(OC)c1	KCNQ1 inh 6
C=CCNC(=O)c1ccc2c(c1)nnn2C	none (no result: Cl transport mod)
Cc1cccc(NC(=O)C2CCCN(C(=O)Nc3ccccc3)C2)c1C (stereo not drawn)	none
O=[N+]([O-])c1ccc2oc(C(O)c3cccc(Cl)c3)cc2c1 (stereo not drawn)	KCNQ1 inh 9 (no result: Cl transport mod)
Cc1cc(C)c2nc(SC(C)C(=O)NCC(=O)Nc3ccc(F)c(F)c3F)cc(C)c2c1 (stereo not drawn)	Cl transport mod 12.5
O=c1c2ccccc2[nH]c(=S)n1CCCN1CCN(c2ccccc2F)CC1	none (no result: Cl transport mod)
CC(NC(=O)COc1ccc(Br)cc1)C1CCCO1 (stereo not drawn)	none (no result: Cl transport mod)
CCc1noc(C)c1C(=O)N1CCSC1=Nc1cccc(Cl)c1C	KCNQ1 inh 6 (no result: Cl transport mod)
O=C(NC(=S)Nc1ccccc1)c1cccs1	KCNQ1 pot 11, hERG rescue 10 (no result: Cl transport mod)
N#CC1=C(SCC(=O)c2cc3ccccc3oc2=O)NC(=O)C(C#N)C12CCCC2 (stereo not drawn)	KCNQ1 inh 7
COCC(C)n1c(SC(C)C(=O)NC2CCCCC2C)nc2ccccc2c1=O (stereo not drawn)	none (no result: Cl transport mod)
COC(=O)c1ccccc1NC(=S)N(Cc1ccc2c(c1)OCO2)Cc1cc2ccc(C)cc2[nH]c1=O	KCNQ1 inh 6
CCN1/C(=C/C=C/c2oc3ccc(-c4ccccc4)cc3[n+]2CC)Oc2ccc(-c3ccccc3)cc21	SUMO Mot1 rescue 339
O=C1c2ccc(-c3ccc4c(c3)C(=O)N(CCO)C4=O)cc2C(=O)N1CCO	none
Cc1cc(C)c(NC(=O)CNC(=O)CN(C)Cc2ccc(Br)s2)c(C)c1	none (no result: Cl transport mod, AI-2 QS modul, KCNQ1 inh, KCNQ1 pot, hERG rescue)
COc1cc(NS(=O)(=O)c2ccc3c(c2)NC(=O)CO3)cc(OC)c1	none (no result: Cl transport mod)

Screens (PubChem BioAssay)
